Published values from different studies.
Target: Serine/threonine-protein kinase Sgk3 (SGK3, Homo sapiens, UniProt Q96BR1)
Residues used in one study (Q96BR1 1-496): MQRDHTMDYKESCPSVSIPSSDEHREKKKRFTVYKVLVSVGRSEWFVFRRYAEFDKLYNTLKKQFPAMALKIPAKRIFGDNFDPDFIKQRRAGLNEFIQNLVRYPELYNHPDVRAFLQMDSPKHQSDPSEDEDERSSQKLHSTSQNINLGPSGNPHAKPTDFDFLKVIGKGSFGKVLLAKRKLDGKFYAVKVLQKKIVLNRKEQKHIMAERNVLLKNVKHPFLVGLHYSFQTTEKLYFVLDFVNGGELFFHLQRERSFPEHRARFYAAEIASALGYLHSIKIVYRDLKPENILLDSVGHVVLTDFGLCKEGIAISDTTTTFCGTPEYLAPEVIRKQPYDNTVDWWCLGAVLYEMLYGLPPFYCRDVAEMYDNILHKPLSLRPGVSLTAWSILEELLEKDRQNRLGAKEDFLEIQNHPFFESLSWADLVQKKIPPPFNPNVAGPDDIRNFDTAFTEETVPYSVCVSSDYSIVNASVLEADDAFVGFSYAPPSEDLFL

Compound	effect on	mode	method	concentration	measurement	result
O=c1[nH]c2ccccc2n1C1CCN(Cc2ccc(-c3[nH]c4cc5ncnc5cc4nc3-c3ccccc3)cc2)CC1	cell-free assay			0.5 µM	remaining signal	108%
Cn1cc(-c2cc(F)cc(N3CCn4c(cc5c4CCCC5)C3=O)c2CO)cc(Nc2ccc(N3CCN(C4COC4)CC3)cn2)c1=O	enzyme activity	inhibitor		0.1 µM	inhibition	14%
Nc1ncc(-c2nc(N3CCOCC3)nc(N3CCOCC3)n2)c(C(F)F)n1	binding		competition with immobilised ligand	10 µM	remaining binding	44%
COc1cc(Nc2ncc(F)c(Nc3ccc4c(n3)NC(=O)C(C)(C)O4)n2)cc(OC)c1OC	binding			10 µM	inhibition	52%
Cn1cc(-c2cccc(N3CCc4c(sc5c4CC(C)(C)C5)C3=O)c2CO)cc(Nc2ccncn2)c1=O	enzyme activity	inhibitor		1 µM	inhibition	5%
COc1ncccc1-c1cnn2ccc(N3CCN(C(=O)OC(C)C)CC3)nc12	binding		competition with immobilised ligand	1 µM	remaining binding	100%
CC(C)(C)c1cc(C=C(C#N)C#N)cc(Br)c1O	enzyme activity	inhibitor		0.5 µM	remaining activity	97.7%
Cc1nn(C)cc1-c1nc2c(N3CCN(Cc4ccc(Cl)cc4)CC3)c(Cl)cnc2[nH]1	binding		competition with immobilised ligand	1 µM	remaining binding	100%
Cn1cncc1[C@](O)(COc1ccc(C#N)cc1-c1ccc(OC(F)(F)F)cc1)c1ccc(C#N)cc1	cell-free assay		competition with immobilised ligand	1 µM	remaining binding	100%
